Results taken from ChEMBL document CHEMBL2021762, “Derivatives of 8-hydroxyquinoline--antibacterial agents that target intra- and extracellular Gram-negative pathogens” (Bioorg Med Chem Lett, 2012).
≈ marks a conversion by molar mass, not a printed value. Where “and” joins values, the source holds several entries; their conditions need not be identical. Equal entries are not always repeated. Calls of active or inactive are those of the source. No cut-off for these calls is given here.

Assays:
[1] = test system: Yersinia pseudotuberculosis; experiment: Inhibition of type 3 secretion in Yersinia pseudotuberculosis at 20 uM by reporter gene assay
Outline: (§1)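 Y. pseudotuberculosis T3S-linked reporter-gene screen, luminescence read on filter-based plate reader; compounds added from DMSO solutions. Tested at 10, 20, 50 and 100 µM, expressed as percent inhibition. EC50 taken from dose-response curves. Activity also checked with detergent present to exclude aggregation.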

[2] = test system: Yersinia pseudotuberculosis; experiment: Inhibition of type 3 secretion in Yersinia pseudotuberculosis at 50 uM by reporter gene assay; outline: as §1
[3] = test system: Yersinia pseudotuberculosis; experiment: Inhibition of type 3 secretion in Yersinia pseudotuberculosis at 100 uM by reporter gene assay; outline: as §1
[4] = test system: Yersinia pseudotuberculosis; experiment: Inhibition of type 3 secretion in Yersinia pseudotuberculosis at 10 uM by reporter gene assay; outline: as §1
J774 = experiment: Cytotoxicity against mouse J774 cells assessed as cell viability at 3.1 to 25 uM; type: cell-based; conditions: j774, 25 µM
Chlamydia trachomatis [5] = experiment: Antibacterial activity against Chlamydia trachomatis infected in HeLa cells at 50 uM up to 6 hrs; type: functional, organism-based
[6] = test system: Yersinia pseudotuberculosis; experiment: Antibacterial activity against T3S deficient Yersinia pseudotuberculosis infected in mouse J774 cells assessed as increase of host cell viability at 3.1 to 25 uM; type: functional, organism-based
Outline: (§2)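 J774 macrophages infected with Y. pseudotuberculosis, wild-type (pIB102) or T3S-deficient mutant (pIB604); uninfected control included. Viability read with CalceinAM fluorescence (green conversion in healthy cells). 100% = uninfected cells given DMSO alone.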

[7] = biological target: Tyrosine-protein phosphatase YopH (Yersinia pseudotuberculosis serotype I (strain IP32953)) (UniProt P08538); experiment: Inhibition of Yersinia pseudotuberculosis phosphatase activity of secreted YopH at 10 uM
Outline: (§3)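 Phosphatase activity of YopH secreted by Y. pseudotuberculosis, measured at 10, 20, 50 and 100 µM; expressed as percent inhibition. Some runs used HCl salt form.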

[8] = biological target: Tyrosine-protein phosphatase YopH (Yersinia pseudotuberculosis serotype I (strain IP32953)) (UniProt P08538); experiment: Inhibition of Yersinia pseudotuberculosis phosphatase activity of secreted YopH; outline: as §3
[9] = test system: Yersinia pseudotuberculosis; experiment: Antibacterial activity against wild type Yersinia pseudotuberculosis infected in mouse J774 cells assessed as increase of host cell viability at 3.1 to 25 uM; type: functional, organism-based; outline: as §2
[10] = biological target: Tyrosine-protein phosphatase YopH (Yersinia pseudotuberculosis serotype I (strain IP32953)) (UniProt P08538); experiment: Inhibition of Yersinia pseudotuberculosis phosphatase activity of secreted YopH at 100 uM; outline: as §3
[11] = (§4) Inhibition of type 3 secretion in Yersinia pseudotuberculosis by reporter gene assay; outline: as §1
[12] = test system: Yersinia pseudotuberculosis; experiment: as §4; outline: as §1
[13] = Cytotoxicity against human HeLa cells assessed as cell viability at 2 time MIC; type: cell-based; conditions: read-out: Activity
Chlamydia trachomatis [14] = experiment: Antibacterial activity against Chlamydia trachomatis infected in HeLa cells; type: functional
Outline: (§5)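 HeLa cells infected with C. trachomatis […] and incubated with compound in a dilution series, with a DMSO-treated control. Chlamydial inclusions are immunostained green and HeLa cells counterstained red. Inclusion size and number and HeLa cell morphology are judged by fluorescence microscopy. MIC is read from the absence of visible inclusions.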

[15] = biological target: Tyrosine-protein phosphatase YopH (Yersinia pseudotuberculosis serotype I (strain IP32953)) (UniProt P08538); experiment: Inhibition of Yersinia pseudotuberculosis phosphatase activity of secreted YopH at 20 uM; outline: as §3
[16] = biological target: Tyrosine-protein phosphatase YopH (Yersinia pseudotuberculosis serotype I (strain IP32953)) (UniProt P08538); experiment: Inhibition of Yersinia pseudotuberculosis phosphatase activity of secreted YopH at 50 uM; outline: as §3
Chlamydia trachomatis [17] = experiment: Antibacterial activity against Chlamydia trachomatis infected in HeLa cells at 100 uM up to 6 hrs; type: functional, organism-based
HeLa [18] = experiment: Cytotoxicity against human HeLa cells assessed as visible inclusions by fluorescence microscopy; type: cell-based; outline: as §5
HeLa [19] = experiment: Cytotoxicity against human HeLa cells assessed as change in morphology by fluorescence microscopy; type: cell-based; outline: as §5
Chlamydia trachomatis [20] = experiment: Antibacterial activity against Chlamydia trachomatis infected in HeLa cells assessed as reduction of inclusions size at 1.56 uM by fluorescence microscopy analysis; type: functional, organism-based; outline: as §5

Tyrosine-protein phosphatase YopH (Yersinia pseudotuberculosis serotype I (strain IP32953)), sequence (P08538 whole entry): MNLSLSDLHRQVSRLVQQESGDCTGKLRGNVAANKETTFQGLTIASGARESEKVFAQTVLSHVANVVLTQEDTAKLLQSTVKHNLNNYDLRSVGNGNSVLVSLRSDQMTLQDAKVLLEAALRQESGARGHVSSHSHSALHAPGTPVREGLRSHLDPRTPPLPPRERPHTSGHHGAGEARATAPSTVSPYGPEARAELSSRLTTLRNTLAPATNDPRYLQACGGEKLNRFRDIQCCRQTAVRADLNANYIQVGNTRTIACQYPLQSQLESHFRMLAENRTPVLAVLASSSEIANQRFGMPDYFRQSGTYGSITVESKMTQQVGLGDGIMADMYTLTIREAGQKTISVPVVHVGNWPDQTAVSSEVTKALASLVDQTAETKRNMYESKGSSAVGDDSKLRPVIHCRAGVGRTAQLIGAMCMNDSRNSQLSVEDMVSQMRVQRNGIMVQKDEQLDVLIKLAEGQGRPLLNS

Structure (SMILES) | inhibition [1] | inhibition [2] | inhibition [3] | inhibition [4] | further results
O=[N+]([O-])c1cc(CN2CCN(c3ccccc3)CC2)c(O)c2ccccc12 | inactive | inactive | inactive | inactive | –
Oc1c(CN2CCN(c3ccc(F)cc3)CC2)cc(Cl)c2cccnc12 | inactive | 93% | 97% | inactive | –
O=[N+]([O-])c1cc(CN2CCC(c3ccccc3)C2)c(O)c2ncccc12 (racemic) | 79% | 95% | 98% | 54% | Activity (J774): Toxic; Activity (Chlamydia trachomatis [5]): inactive; Activity [6]: inactive; inhibition [7]: 47%; inhibition [8]: Dose-dependent effect; Activity [9]: Active; inhibition [10]: 69%; EC50 [11]: 14.6 µM; inhibition [12]: Dose-dependent effect; viability [13]: 92.1%; MIC (Chlamydia trachomatis [14]): 12.5 µM (≈ 4.37 µg/mL); inhibition [15]: 64%; inhibition [16]: 68%
COc1c(CN2CCN(c3ccccc3)CC2)cc(Cl)c2cccnc12 | inactive | inactive | inactive | inactive | –
CCOc1ccccc1N1CCN(Cc2cc(Cl)c3cccnc3c2O)CC1 | inactive | 37% | 89% | inactive | –
Oc1c(CN2CCN(c3ccc(F)cc3)CC2)cc(Br)c2cccnc12 | inactive | 78% | 89% | inactive | –
Cc1cccc(N2CCN(Cc3cc(Br)c4cccnc4c3O)CC2)c1 | inactive | 41% | 81% | inactive | –
O=[N+]([O-])c1cc(CN2CCN(c3ccccc3)CC2)c(O)c2ncccc12 | 88% | 94% | 97% | 66% | Activity (J774): Toxic; Activity [6]: inactive; inhibition [7]: 49%; inhibition [8]: Dose-dependent effect; Activity [9]: Active; inhibition [10]: 79%; EC50 [11]: 12.4 µM; inhibition [12]: Dose-dependent effect; viability [13]: 66.3%; MIC (Chlamydia trachomatis [14]): 25 µM (≈ 9.11 µg/mL); inhibition [15]: 73%; Activity (Chlamydia trachomatis [17]): inactive; inhibition [16]: 77%
Oc1c(CN2CCN(c3ccc(F)cc3)CC2)ccc2cccnc12 | inactive | 58% | 95% | inactive | –
Oc1c(CN2CCN(c3ccccc3)CC2)cc(Cl)c2cccnc12 | inactive | 14% and 22% | – | inactive | –
CN1CCN(Cc2cc(Cl)c3cccnc3c2O)CC1 | inactive | inactive | 48% | inactive | –
CC1CN(Cc2cc([N+](=O)[O-])c3cccnc3c2O)CC(C)O1 (stereo not drawn) | inactive | 76% | 93% | inactive | –
Oc1c(CN2CCCCC2)cc(Cl)c2cccnc12 | inactive | 8% | 12% | inactive | –
O=[N+]([O-])c1cc(CN2CCN(c3ccc(F)cc3)CC2)c(O)c2ncccc12 | – | – | – | – | Activity (J774): Toxic; Activity (HeLa [18]): Non-toxic; Activity [6]: inactive; inhibition [7]: 17% and 38%; inhibition [8]: Dose-dependent effect; Activity [9]: Active; Activity (HeLa [19]): Non-toxic; inhibition [10]: 94% and 83%; EC50 [11]: 6.24 µM; inhibition [12]: Dose-dependent effect; viability [13]: 90.2%; MIC (Chlamydia trachomatis [14]): 3.13 µM (≈ 1.2 µg/mL); Activity (Chlamydia trachomatis [20]): Active; inhibition [15]: 56% and 66%; Activity (Chlamydia trachomatis [17]): inactive; inhibition [16]: 88% and 81%
O=[N+]([O-])c1ccc(O)c(CN2CCN(c3ccccc3)CC2)c1 | inactive | inactive | inactive | inactive | –
Oc1c(CN2CCN(c3ccccn3)CC2)cc(Cl)c2cccnc12 | inactive | 80% | 98% | inactive | –
COc1ccccc1N1CCN(Cc2cc([N+](=O)[O-])c3cccnc3c2O)CC1 | 25% | 77% | 85% | inactive | –
O=[N+]([O-])c1ccc(O)c(CN2CCN(c3ccc(Cl)cc3)CC2)c1 | inactive | inactive | inactive | inactive | –
COc1c(CN2CCN(c3ccccc3)CC2)cc(Br)c2cccnc12 | inactive | inactive | inactive | inactive | –
